Experimental data published in ChEMBL document CHEMBL1149075, “Synthesis and evaluation of alkoxy-phenylamides and alkoxy-phenylimidazoles as potent sphingosine-1-phosphate receptor subtype-1 agonists” (Bioorg Med Chem Lett, 2009).

Tests used:
Mus musculus [1] = experiment: Immunomodulatory activity in C57BL/6 mouse assessed as lymphopenia at 10 mg/kg, po after 6 hrs by complete blood count analysis; assay type: functional
Summary of the method: (§1)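 Mice dosed orally with compound in 3% BSA vehicle; vehicle-only control group. Doses 0.3–10 mg/kg. At 6 h, isoflurane anesthesia, about 250 µl retro-orbital blood collected into EDTA tubes, mixed with anticoagulant, kept on tilt table, then complete blood count. Percent lymphopenia reported.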

Homo sapiens [2] = species on record: Homo sapiens; experiment: Ratio of EC50 for human S1P3 receptor to EC50 for human S1P1 receptor
[3] = molecular target: T1, Sphingosine 1-phosphate receptor 3 (Homo sapiens, UniProt Q99500); experiment: Displacement of [33P]sphingosine-1-phosphate from human S1P3 receptor
T1 sequence (Q99500 whole entry): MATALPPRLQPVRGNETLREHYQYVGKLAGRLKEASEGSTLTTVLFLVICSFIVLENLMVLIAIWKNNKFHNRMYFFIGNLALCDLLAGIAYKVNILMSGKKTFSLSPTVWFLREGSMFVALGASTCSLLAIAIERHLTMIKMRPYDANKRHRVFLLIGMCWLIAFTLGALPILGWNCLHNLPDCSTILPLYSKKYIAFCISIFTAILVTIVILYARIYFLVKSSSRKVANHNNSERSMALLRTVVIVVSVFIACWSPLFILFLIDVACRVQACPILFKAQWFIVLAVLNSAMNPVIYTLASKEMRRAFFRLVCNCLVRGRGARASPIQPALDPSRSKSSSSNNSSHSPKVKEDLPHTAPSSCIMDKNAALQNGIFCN

[4] = molecular target: T1, Sphingosine 1-phosphate receptor 3; experiment: Agonist activity at human S1P3 receptor assessed as stimulation of [35S]GTPgammaS binding; assay type: functional
Homo sapiens [5] = species on record: Homo sapiens; experiment: Ratio of IC50 for human S1P3 receptor to IC50 for human S1P1 receptor
[6] = molecular target: T2, Sphingosine 1-phosphate receptor 4 (Homo sapiens, UniProt O95977); experiment: Displacement of [33P]sphingosine-1-phosphate from human S1P4 receptor
T2 sequence (O95977 whole entry): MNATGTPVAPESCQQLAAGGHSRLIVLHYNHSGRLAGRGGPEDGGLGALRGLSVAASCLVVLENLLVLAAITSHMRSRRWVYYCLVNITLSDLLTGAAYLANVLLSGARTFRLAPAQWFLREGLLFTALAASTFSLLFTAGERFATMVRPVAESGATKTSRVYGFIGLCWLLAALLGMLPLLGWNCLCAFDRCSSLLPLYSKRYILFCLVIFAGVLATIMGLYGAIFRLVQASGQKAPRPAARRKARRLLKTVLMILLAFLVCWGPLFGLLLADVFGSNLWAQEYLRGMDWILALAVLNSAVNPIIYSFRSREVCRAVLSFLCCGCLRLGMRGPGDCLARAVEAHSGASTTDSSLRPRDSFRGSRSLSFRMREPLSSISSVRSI

[7] = molecular target: Sphingosine 1-phosphate receptor 5 (Homo sapiens, UniProt Q9H228); experiment: Displacement of [33P]sphingosine-1-phosphate from human S1P5 receptor
Chain of Sphingosine 1-phosphate receptor 5 (Q9H228 whole entry): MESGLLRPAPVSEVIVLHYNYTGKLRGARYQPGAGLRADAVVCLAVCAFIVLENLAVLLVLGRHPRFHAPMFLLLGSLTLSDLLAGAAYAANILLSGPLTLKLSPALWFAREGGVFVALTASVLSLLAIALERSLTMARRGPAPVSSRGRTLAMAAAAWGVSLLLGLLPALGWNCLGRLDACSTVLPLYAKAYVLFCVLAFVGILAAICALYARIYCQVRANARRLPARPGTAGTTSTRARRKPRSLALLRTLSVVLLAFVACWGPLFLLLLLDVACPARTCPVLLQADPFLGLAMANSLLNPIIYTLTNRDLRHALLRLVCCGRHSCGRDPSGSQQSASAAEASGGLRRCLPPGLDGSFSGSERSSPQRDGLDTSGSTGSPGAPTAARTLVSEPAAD

[8] = molecular target: T3, Sphingosine 1-phosphate receptor 1 (Homo sapiens, UniProt P21453); experiment: Displacement of [33P]sphingosine-1-phosphate from human S1P1 receptor
T3 sequence (P21453 whole entry): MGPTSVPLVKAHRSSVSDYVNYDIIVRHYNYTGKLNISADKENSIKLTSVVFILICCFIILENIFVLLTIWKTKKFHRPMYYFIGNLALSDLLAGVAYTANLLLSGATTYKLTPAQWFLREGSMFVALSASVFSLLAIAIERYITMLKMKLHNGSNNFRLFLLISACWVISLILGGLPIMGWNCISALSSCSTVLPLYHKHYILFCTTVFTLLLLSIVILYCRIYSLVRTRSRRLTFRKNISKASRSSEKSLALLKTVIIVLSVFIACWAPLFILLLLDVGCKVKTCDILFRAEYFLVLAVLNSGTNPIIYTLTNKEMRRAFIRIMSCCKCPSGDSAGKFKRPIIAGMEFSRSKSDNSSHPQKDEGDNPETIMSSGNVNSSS

[9] = molecular target: T3, Sphingosine 1-phosphate receptor 1; experiment: Agonist activity at human S1P1 receptor assessed as stimulation of [35S]GTPgammaS binding; assay type: functional
Mus musculus [10] = experiment: Immunomodulatory activity in po dosed C57BL/6 mouse assessed as lymphopenia after 6 hrs by complete blood count analysis; assay type: functional, organism-based; summary of the method: as §1

Ratio EC50 (Homo sapiens [2]) | IC50 [3] [nM] | EC50 [4] [nM] | Ratio IC50 (Homo sapiens [5]) | IC50 [6] [nM] | IC50 [7] [nM] | IC50 [8] [nM] | EC50 [9] [nM] | SMILES | Activity (Mus musculus [1]) [%] | Activity (Mus musculus [10])
– | – | – | – | – | – | – | – | CCCCCCCCOc1ccc(-c2c[nH]c([C@@](C)(N)CO)n2)cc1 | 83 | –
– | – | – | – | – | – | – | – | CCCCCCCCOc1ccc(-c2c[nH]c([C@@](C)(N)CO)n2)cc1F | 70 | –
– | – | – | – | – | – | – | – | CCCCCCCOc1ccc(-c2c[nH]c([C@@](C)(N)CO)n2)cc1 | 74 | –
– | – | – | – | – | – | – | – | CCCCCCCCOc1ccc(NC(=O)[C@@](C)(N)CO)cc1F | 65 | –
26.9 | 5.3 | 14.8 | 20.3 | 1.1 | 1.4 | 0.26 | 0.55 | CCCCCCCCOc1ccc(-c2c[nH]c([C@@](C)(N)COP(=O)(O)O)n2)cc1 | – | –
– | – | – | – | – | – | – | – | CCCCCCCOc1ccc(NC(=O)[C@@](C)(N)CO)cc1 | 72 | –
4.7 | 3.6 | 9.8 | 10.2 | 1.8 | 3.2 | 0.35 | 2.1 | CCCCCCCCOc1ccc(NC(=O)[C@@](C)(N)COP(=O)(O)O)c(F)c1 | – | –
– | – | – | – | – | – | – | – | CCCCCCCCc1ccc(NC(=O)[C@@](C)(N)CO)cc1 | 36 | –
24 | 5.8 | 10.8 | 16.5 | 1.9 | 1.1 | 0.35 | 0.45 | CCCCCCCCOc1ccc(-c2c[nH]c([C@@](C)(N)COP(=O)(O)O)n2)cc1F | – | –
6.9 | 5.9 | 16.3 | 8.1 | 4 | 8.8 | 0.73 | 2.4 | CCCCCCCCOc1ccc(NC(=O)[C@@](C)(N)COP(=O)(O)O)cc1 | – | –
9.2 | 5.9 | 10.1 | 42 | 3.5 | 6.9 | 0.14 | 1.1 | CCCCCCCCOc1ccc(NC(=O)[C@@](C)(N)COP(=O)(O)O)cc1F | – | –
– | – | – | – | – | – | – | – | CCCCCCCCOc1ccc(-c2c[nH]c([C@@](C)(N)CO)n2)c(F)c1 | 81 | –
– | – | – | – | – | – | – | – | CCCCCCCCOc1ccc(NC(=O)[C@@](C)(N)CO)cc1 | 78 | Dose-dependent effect
– | – | – | – | – | – | – | – | CCCCCCCCOc1ccc(NC(=O)[C@@](C)(N)CO)c(F)c1 | 66 | –

SMILES | Ratio EC50 (Homo sapiens [2]) | IC50 [3] [nM] | EC50 [4] [nM] | Ratio IC50 (Homo sapiens [5]) | IC50 [6] [nM] | IC50 [7] [nM] | IC50 [8] [nM] | EC50 [9] [nM] | Activity (Mus musculus [1]) [%] | Activity (Mus musculus [10])
CCCCCCCCCCCCC/C=C/[C@@H](O)[C@@H](N)COP(=O)(O)O | – | 0.66 | 3 | – | 2.4 | – | 0.47 | 7.9 | – | –
